# Assay outcomes deposited in PubChem by The Scripps Research Institute Molecular Screening Center.
# This is a sample that favours compounds with a hit; in the whole collection about 4.3% have one here.
# STAT1 act: increases IFN-gamma driven STAT1 reporter signal. NIH 3T3 STAT1-luciferase reporter, luminescence; 100% = IFN-gamma alone, no compound. activation (% of control), % at 5.5 µM. 2.6% of 200,000 active;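 active = activation above the screen-wide mean activation plus 3 SD, cut at about 130% in these data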
# STAT1 blocker: inhibitors of IFN-gamma induced STAT1 signaling | AID 920 | 0.35% of 200,000 active | inhibition, % at 5.5 µM | NIH 3T3 STAT1-luciferase reporter, luminescence;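 active = inhibition above a set limit, the mean inhibition across all tested compounds plus 3 SD, cut at about 34% in these data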
# STAT3 inh: STAT3 signaling inhibition. inhibition, % at 5.5 µM. U3A cells, IL-6 STAT3-luciferase reporter, luminescence; host cell line lacks STAT1. 0.89% of 190,000 active;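 active = inhibition above the mean inhibition across all screened compounds plus 3 SD, cut at about 44% in these data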
# STAT3 act: increases IL-6 driven STAT3 reporter signal; U3A cells, IL-6 STAT3-luciferase reporter, luminescence; 100% = signal with IL-6 EC80 alone; activation (% of control), % at 5.6 µM; 0.91% of 190,000 active;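 active = activation above the screen-wide mean of compound activation plus 3 SD, cut at about 130% in these data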
#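 Test system: STAT3-luciferase reporter U3A cells; Detection: reporter luminescence signal; Times: 1 h compound pre-exposure, 6 h IL-6 stimulation, 37 °C; Benchmarks: IL-6-only high control; Also added: IL-6 stimulus at 33 ng/mL final.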
# Numbers stand for hits; . = inactive.
SMILES,STAT1 act,STAT1 blocker,STAT3 inh,STAT3 act
O=C(Nc1nccs1)c1ccc(NC(=O)c2ccco2)cc1,137,.,.,.
C(=C\c1ccccc1)/C=N/N1CCN(c2ccccn2)CC1,132.0,.,.,.
O=c1[nH]c(N/N=C/c2ccc(O)cc2)nc2ccccc12,144,.,.,.
COc1ccc2c(Cl)c(C(=O)NCCCn3ccnc3)sc2c1Cl,.,.,.,.
Cc1nn(C(C)(C)C)c(OC(=O)c2cccs2)c1S(=O)(=O)c1ccccc1,129.4,.,.,.
CCOC(=O)c1cnn(-c2ccccn2)c1N,.,.,.,.
Cn1c(-c2ccc3c(c2)OCO3)cnc1NCc1ccccc1Cl,139.9,.,.,.
CCOC(=O)CNC(=O)c1sc(NC(=O)c2ccccc2F)nc1C,128.7,.,.,.
CCOc1ccc2nc(N3C(=O)/C(=C/c4ccc(Cl)cc4)NC3=S)sc2c1,.,.,.,.
CC(=O)c1ccc(NC(=O)/C=C/c2ccc(C)cc2)cc1,.,.,.,.
Cc1cccc(/C(N)=N/OC(=O)Cc2ccccc2)c1,147,.,.,.
Cn1c(=O)oc2cc(S(=O)(=O)NCCC(=O)N3CC=C(c4ccccc4)CC3)ccc21,.,.,.,.
O=C(C1CC(c2ccc(F)cc2)=NO1)N1CCCCC1 (centres undefined),131.6,.,.,.
COc1cc2[nH]c3c(=O)n4c(nc3c2cc1OC)SCCC4,.,48,77,.
O=C(COc1ncnc2ccccc12)c1ccc2c(c1)OCCO2,142.0,.,.,.
Cn1c(CCc2nc3ccccc3[nH]2)nnc1SCC#N,.,.,.,.
O=C1OCCC1Sc1nc2ccccc2s1 (centres undefined),.,.,.,.
Cc1cc(=O)oc2cc(OCC(=O)OCC(=O)Nc3c(C)n(C)n(-c4ccccc4)c3=O)ccc12,.,.,.,.
NNC(=O)/C(=C\c1ccc(Br)cc1)NC(=O)c1cccs1,.,.,.,.
COc1ccc(N2CCN(c3ccc(Cl)nn3)CC2)cc1,.,.,.,.
Cc1ccc(S(=O)(=O)n2nc(-c3ccco3)nc2N)cc1,.,.,.,.
O=c1[nH]c(N/N=C\c2ccc(F)cc2)nc2ccccc12,150,.,.,.
COc1ccc2c(c1)CCc1c(C(=O)NC3CCCCC3)noc1-2,128.8,.,.,.
O=C(CCCCCN1C(=O)c2ccccc2C1=O)Nc1ccc2c(c1)OCCO2,.,.,.,.
Cc1cccc(NC(=O)Cn2nnc3ccccc32)c1,130,.,.,.
SMILES,STAT1 act,STAT1 blocker,STAT3 inh,STAT3 act
CNC(=O)c1ccsc1NC(=O)c1ccc2c(c1)CCCC2,130.8,.,.,.
Cc1ccc2[nH]c(=O)cc(C(=O)OCC(=O)c3ccccc3)c2c1,.,.,.,.
CCOC(=O)CSc1n[nH]c(NC(C)=O)n1,.,.,.,.
Cc1ccc2nc3sc(C(=O)Nc4c(C)[nH]c(=O)[nH]c4=O)c(N)c3cc2c1,.,.,.,.
CCOC(=O)c1ccc2nc(NC(=O)c3cccs3)sc2c1,140.4,.,.,.
Cc1ccc(NC(=O)COC(=O)c2cccc3c(=O)c(C)c(-c4ccccc4)oc23)cc1,.,.,.,.
CSc1cccc(NC(=O)/C=C/c2ccccc2)c1,133,.,.,.
OC1CCCCC1Sc1nc2ccccc2s1 (centres undefined),130,.,.,.
COc1ccc(C(CNC(=O)c2cncc(Br)c2)N(C)C)cc1 (centres undefined),.,.,.,.
c1ccc(-c2ccc(-c3nc(-c4ccncc4)no3)cc2)cc1,136,.,.,.
Cc1ccc(-c2ccc(/C=N/O)o2)cc1[N+](=O)[O-],.,.,.,.
Cc1cccc(OCc2nc(-c3nonc3N)no2)c1C,139,.,.,.
Cc1cccc(C(=O)O/N=C(\N)c2cccc([N+](=O)[O-])c2)c1,129.6,.,.,.
COc1ccc2[nH]c3ccccc3c2c1,.,.,.,.
Cc1ccc(C(=O)NCCSC(C)(C)C)cc1,.,.,.,.
Nc1ccccc1Nc1cc(-c2ccccc2)nn1-c1ccccc1,.,.,.,.
Cc1nc(NC(=O)c2oc3ccccc3c2C)sc1C(=O)N(C)C,139.4,.,.,.
O=c1c2c(-c3cccs3)csc2ncn1-c1ccc(Br)cc1,.,.,.,.
Cc1ccc(C(=O)CCNc2ccc(Br)cc2)o1,.,.,.,.
O=C(NC1CCCCC1)C(c1ccc2ncccc2c1)N(Cc1ccccc1)C(=O)c1cccs1 (centres undefined),.,36,.,.
CC(=O)c1cccc(NC(=S)NC(=O)CC(C)(C)C)c1,.,.,.,.
CCc1nnc(NC(=O)c2sc3nc4c(cc3c2N)CCCCCC4)s1,.,.,.,.
C(=N\Nc1nc2ccccc2[nH]1)/c1ccc2c(c1)OCO2,140.9,.,.,.
C=CCN=C(NC#N)SCC(=O)c1cccc(OC)c1,137,.,.,.
COc1ccc(C(=O)Nc2ccc([N+](=O)[O-])cn2)c(OC)c1,148,.,.,.
SMILES,STAT1 act,STAT1 blocker,STAT3 inh,STAT3 act
COc1ccc(-c2cn3ccccc3n2)cc1OC,129.5,.,.,173.3
Cc1noc(C)c1COC(=O)C(c1ccccc1)c1ccccc1,.,.,.,.
Cc1cccc(Nc2nn3c(=O)c4ccccc4nc3s2)c1,132,.,.,.
O=C(Nc1nc2ccc(S(=O)(=O)N3CCCC3)cc2s1)c1cccs1,.,.,.,.
Cc1ccc(C(=O)/C=C\Nc2ccc(C)c(C)c2)cc1,136,.,.,.
CCOc1cc(CNCc2ccncc2)cc(Cl)c1OC,.,.,.,.
Cc1cccc(C)c1NC(=O)CN(C)C(=O)C(c1ccccc1)c1ccccc1,.,.,.,.
c1ccc(C[n+]2cccc3c4ccccc4ccc32)cc1,.,.,60,.
CCc1c(C)sc(NC(=O)C2CC2c2ccccc2)c1C(N)=O (centres undefined),.,.,.,134.1
Cc1onc(-c2ccccc2)c1C(=O)OCC(=O)Nc1cc(S(=O)(=O)N2CCOCC2)ccc1Cl,.,.,.,.
CC1CCN(c2ccc(C(=O)NCCc3ccccc3)cn2)CC1,132.3,.,.,.
O=C(Cc1ccccc1)Nc1ccc(NC(=O)c2ccco2)nc1,136,.,.,.
COC(=O)c1cccc(NC(=O)c2cccc(OC)c2)c1,131,.,.,.
COc1ccc2c(c1)CCc1c(C(=O)N(C)c3ccccc3)noc1-2,128.8,.,.,.
CC(C)(C)c1ccc(-c2nc3n(c(=O)c2C#N)CCS3)cc1,.,.,.,.
CC(=O)NC1C(=O)Nc2c(C)cc(C)cc21 (centres undefined),138,.,.,.
COc1ccc(N2CCN(C(=O)c3cc4c(-c5ccc(Cl)cc5)nn(C)c4s3)CC2)cc1,.,.,.,133
CSc1nnc(-c2cc3c(s2)-c2ccccc2CC3)o1,136,.,.,164
